Laboratory results from paper PMC8374356 (Biochemistry and Biophysics Reports, 2021).

Columns and labels:
Assay type in all cases: cell-based, mouse
HT22 cells [1] = assay: Cell morphology by phase contrast microscopy; conditions: 50 μM peptide or 2 mM glutamate (positive control), 24 h
HT22 cells [2] = assay: Immunofluorescent staining of ssDNA; conditions: 2 mM glutamate alone for 18 h
How it was run: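 HT22 cells on cover glass (5 × 10⁴ cells/well, 24 h) exposed to 2 mM L-glutamate in fresh medium for 18 h. Fixed in 4% paraformaldehyde (pH 7.4, 4 °C, 30 min), acetone-permeabilised, goat-serum blocked. Rabbit anti-ssDNA (1:200, 4 °C overnight), Alexa 594 secondary with DAPI. Confocal imaging; ssDNA-positive cells counted over total nuclei. At least three repeats, mean ± SD, ANOVA/Tukey-Kramer.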

HT22 cells [3] = assay: TUNEL assay of glutamate-induced oxytosis; conditions: 2 mM glutamate alone for 18 h, normalized by nuclei count
AIF = AIF nuclear translocation by immunocytochemistry; conditions: HT22 cells, 2 mM glutamate alone for up to 18 h

## N[C@@H](CCC(=O)O)C(=O)O [glutamate, L-glutamate]
HT22 cells [1]
  cell morphology: induced cell detachment and shrinkage
HT22 cells [2]
  ssDNA-positive cells: 40%
HT22 cells [3]
  TUNEL-positive cells: up to 73%
AIF
  AIF localization: induced diffuse localization of AIF in both cytoplasm and nucleus
